bCat nuc transl: modulators of beta-catenin nuclear translocation, primary screen, imaging, HeLa cells, immunofluorescence, high-content | nuclear translocation activity, % at 5 µM | 0.3% of 190,000 active;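 active means nuclear translocation activity above 50% at 5 µM, with a well cell count of 50 or more; inconclusive means wells under 50 cells across six images, flagged as toxic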;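 further: per-cell ratio of nuclear to cytoplasmic median beta-catenin stain intensity; plate controls were DMSO negative control for no effect and GSK-3 inhibitor IX positive control for full effect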
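Test system: HeLa cells, endogenous beta-catenin; Compound: single 5 µM dose plus 0.02–20 µM confirmation series; Times: compound exposure 24 h at 37°C; Signal: fluorescence imaging of beta-catenin antibody stain plus DAPI; Read-out: % activation, nuclear-to-cytoplasmic median beta-catenin signal ratio per cell.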
Ins promoter up: insulin promoter activators in MIN6 cells, imaging, high-content screening, mouse beta cells; z-score at 5 µM; AID 1625, 2009; 0.3% of 190,000 active; MIN6 insulin promoter-GFP reporter; active compounds read high;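 active means z-score above 3 at 5 µM with at least 500 cells counted in the well; inconclusive means wells under 500 cells, flagged as cytotoxic or low count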
Autophagy HCS: autophagy modulators in MEF cells, primary screen, imaging, high-content, MEF GFP-LC3; MEF GFP-LC3 puncta imaging; test concentration mostly 10 µM; 0.98% of 190,000 active; calls only at 10 µM (by protocol);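 active means percentage of spot-positive cells more than 3 SD above its plate mean, without a fluorescence outlier flag or 80% toxicity; inconclusive means no clear call, values can overlap the other calls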;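 further: spot-positive cell cutoff set from DMSO-treated cells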
TbHK1 inh: Trypanosoma brucei hexokinase 1 inhibitors, primary screen, biochemical, G6PDH-coupled NADH absorbance, MLSCN library; hexokinase 1 [Trypanosoma brucei]; recombinant TbHK1, G6PDH-coupled NADH A340; inhibition, % at 10 µM; 0.11% of 220,000 active;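 active means inhibition of 50% or more in the single-dose primary screen; inactive means inhibition below 50%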
MT stabilize HCS: microtubule stabilizers in HeLa cells, primary screen, imaging, high-content imaging; HeLa tubulin immunostaining HCS, 24 h; share of cells brighter than vehicle mean+2SD; % tubulin-high responders, % at 10 µM; 0.83% of 200,000 active; AID 2205, 2009;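 active means plate Z-score above 3 for both tubulin-high and condensed-nucleus cell shares, with cell loss under 80%, at 10 µM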;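 further: anti alpha tubulin signal scored within the nucleus-defined area of each cell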
An asterisk follows results filed as active; i = inactive; u = inconclusive; x = no result given; + = active, no number. An excerpt weighted towards active compounds, which were near 1.9% of everything screened.

SMILES | bCat nuc transl | Ins promoter up | Autophagy HCS | TbHK1 inh | MT stabilize HCS
COc1ccc(NC(=O)CSc2nnc(-c3cccs3)n2C)cc1OC | -2 | 3.5* | i | -9 | 3
CN(C)c1ccc(/C=C2\C(=N)N3C(=NC2=O)Sc2cc(S(C)(=O)=O)ccc23)cc1 | 2 | x | x | -8 | x
CC(NCc1cc(Br)ccc1OCC(=O)NCc1ccccc1)c1ccccc1 (configuration not stated) | -1 | -2.5 | + | 11 | 3
CCCc1nc2sc3c(SCC(=O)NCc4ccco4)ncnc3c2c2c1CCC2 | 77* | -0.86 | i | 6 | 15*
COc1ccc(NC(=O)c2[nH]c(C)c(C(C)=O)c2C)cc1Cl | -7 | 3.8* | i | -11 | 2
Cn1cc(CN2CCN(c3ncccn3)CC2)c(-c2cccc(Cl)c2)n1 | 0 | -0.69 | i | 2 | 4
O=C(NCc1cccnc1)/C(=C\c1ccc(-c2ccc(Cl)c(Cl)c2)o1)S(=O)(=O)c1ccccc1 | 15 | -1.7 | i | -38 | 35*
O=C(Nc1nnc(-c2ccc(Cl)cc2)o1)C1CCCCC1 | 2 | 0.12 | x | 0 | x
CCn1c(=O)cc(SCC(=O)Nc2ccc(C)cn2)c2ccccc21 | -1 | 0.34 | + | -25 | 4
O=C(NCCSc1ccccc1)c1ccc(CN2CCOCC2)cc1 | 1 | -0.47 | x | -6 | x
CC12CCC(C(=O)N3CCCCC3)([C@H](Br)C1=O)C2(C)C (some centres not stated) | 0 | 0.11 | x | -9 | x
OCC1(Cc2ccccc2)CCCN(Cc2ccn[nH]2)C1 (configuration not stated) | 0 | -0.18 | i | -1 | 1
O=C1CC(Sc2ncccn2)C(=O)N1c1ccccc1 (configuration not stated) | x | 0.3 | i | -2 | 3
COCCNC(=S)N/N=C(\C)c1ccc2cc(OC)ccc2c1 | 0 | 3.4* | i | -20 | 2
CN(CC1CCOCC1)C(=O)CC1C(=O)NCCN1Cc1ccc(-c2ccccc2)cc1 (configuration not stated) | 0 | 0.76 | i | -5 | 6
O=C(Nc1cccnc1)c1ccc(Cl)c(S(=O)(=O)N2CCCCCC2)c1 | -6 | 0.13 | i | 3 | 2
CC(=O)Cc1nsc(NC(=O)c2oc(-c3ccccc3Cl)cc2C)n1 | 1 | -0.91 | i | -32 | 2
Cn1c(NNC(=O)C2CCCCC2)cc(=O)n(C)c1=O | 0 | -0.12 | + | -3 | x
O=C(c1cc2cc([N+](=O)[O-])ccc2oc1=O)N1CCOCC1 | -1 | -0.64 | i | -24 | 2
CCOC(=O)N1CCN(c2c(NCc3cccs3)c(=O)c2=O)CC1 | x | 0.58 | i | -6 | 20*
N=C1/C(=C/c2cccn2CCOc2ccccc2)C(=O)N=C2SC=C(c3ccccc3)N12 | 36 | -0.54 | i | 13 | 30*
CCCCCNC(=O)C(C#N)c1nc2ccccc2nc1N1CCCC1 (configuration not stated) | -4 | 0.37 | + | 3 | 2
N#CC1=C2SCC(O)(c3ccccc3)N2C(=O)CC1c1ccccc1 (configuration not stated) | 46 | -0.89 | + | -25 | 34*
CCOC(=O)c1sc(NC(=O)c2c(C)noc2C)c(C(=O)OCC)c1C | x | x | + | 0 | 2
Cc1ccccc1NC(=O)Cn1nnc2ccccc21 | -2 | -0.61 | i | 10 | 5
COc1cc(-c2nnc3n2N=C(c2ccccc2)CS3)cc(OC)c1OC | 93* | -1.1 | + | -9 | 46*
CCn1cc(CNC(=O)CCSc2nc(-c3ccco3)cc(C(F)(F)F)n2)cn1 | -1 | -1.3 | i | -13 | 43*
O=C(N/N=C/c1ccc([N+](=O)[O-])o1)c1cc(-c2cccc(Br)c2)nc2ccccc12 | 0 | -0.16 | i | 1 | 7
Cc1cccn2c(=O)c(/C=C3\SC(=S)NC3=O)c(NCCCN3CCOCC3)nc12 | 0 | x | x | -24 | x
CCN(CC)c1ccc(/C=C(\C#N)c2nc(-c3cccs3)c(NC(C)=O)s2)cc1 | 0 | 17* | + | -2 | 3

Screens: PubChem, several laboratories
